# In ChEMBL document CHEMBL1125355, “Novel non-cross resistant diaminoanthraquinones as potential chemotherapeutic agents” (J Med Chem, 1992):
# Legend:
# [1] = test system: RPMI-8226; assay: In vitro inhibition of tumor cell growth in the human myeloma 8226/ADR system.; type: functional, cell-based
# Summary of the method: (§1)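 Cells trypsinized, seeded at 7500 cells/well, attached overnight. Serially diluted agent added to quadruplicate cultures; 24 h at 37 °C, 5% CO2, with [3H]thymidine 0.5 μCi/well during the last 4 h. Incorporation counted by scintillation; percent of media-only control from mean CPM. IC50 by linear forecast on a percent control vs log concentration plot.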
# [2] = test system: MCF7; assay: In vitro inhibition of tumor cell growth in the human mammary carcinoma MCF-7/ADR system.; type: functional, cell-based; summary of the method: as §1
# [3] = test system: MCF7; assay: In vitro inhibition of tumor cell growth in the human mammary tumor MCF-7 system; type: functional, cell-based; summary of the method: as §1
# [4] = test system: RPMI-8226; assay: In vitro inhibition of tumor cell growth in the human myeloma 8226 system.; type: functional, cell-based; summary of the method: as §1
# [5] = organism: Homo sapiens; assay: Compound was tested in vitro for activity in a human tumor cloning system at 5 ug/mL concentration after continuous exposure time; type: functional
# Summary of the method: (§2)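 Human tumor cloning assay on single-cell suspensions from patient solid tumors and effusions. Drug from DMSO stock was mixed into 0.3% agar CMRL 1066 with the cells, at 5×10^5 cells/mL over a feeder layer, and left for continuous exposure. Colonies (>50 cells) were counted around day 14 by inverted microscope. A run was evaluable with ≥20 control colonies and under 30% survival with 200 μg/mL vanadate.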
# [6] = organism: Homo sapiens; assay: Tumor-specific activity against human lung, non-small cell tumor type at 0.5 ug/mL concentration after 1 hr exposure time; Activity= no of responses/ no of evaluable, 0/1; type: functional
# [7] = organism: Homo sapiens; assay: Tumor-specific activity against human gastric tumor type at 0.5 ug/mL concentration after 1 hr exposure time; Activity= no of responses/ no tested, 1/1; type: functional, Stomach
# [8] = organism: Homo sapiens; assay: Tumor-specific activity against human ovary tumor type at 50 ug/mL concentration after 1 hr exposure time; Activity= no of responses/ no tested, 1/1; type: functional, Female gonad
# [9] = organism: Homo sapiens; assay: Tumor-specific activity against human breast tumor type at 5 ug/mL concentration after 1 hr exposure time; Activity= no of responses/ no tested, […]; type: functional
# [10] = organism: Homo sapiens; assay: Tumor-specific activity against human breast tumor type at 0.5 ug/mL concentration after 1 hr exposure time; Activity= no of responses/ no tested, 0/1; type: functional
# [11] = organism: Homo sapiens; assay: Tumor-specific activity against human ovary tumor type at 5 ug/mL concentration after 1 hr exposure time; Activity= no of responses/ no tested, 1/1; type: functional, Female gonad
# [12] = organism: Homo sapiens; assay: Compound was tested in vitro for activity in a human tumor cloning system at 5 ug/mL concentration after 1 hr exposure time; type: functional
# Summary of the method: (§3)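 Human tumor cloning assay on single-cell suspensions from patient solid tumors and effusions. Cells were exposed for 1 h at 37 °C in McCoy's 5A with 10% heat-inactivated FCS, washed twice, then plated at 5×10^5 cells/mL in 0.3% agar CMRL 1066 over a feeder layer. Colonies (>50 cells) were counted around day 14. A run was evaluable with ≥20 control colonies and under 30% survival with 200 μg/mL vanadate.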
# [13] = organism: Homo sapiens; assay: Tumor-specific activity against human total tumor type at 50 ug/mL concentration after 1 h exposure time; Activity= no of responses/ no tested, 5/5; type: functional
# [14] = organism: Homo sapiens; assay: Tumor-specific activity against human gastric tumor type at 50 ug/mL concentration after 1 hr exposure time; Activity= no of responses/ no tested, 1/1; type: functional, Stomach
# [15] = organism: Homo sapiens; assay: Compound was tested in vitro for activity in a human tumor cloning system at 0.5 ug/mL concentration after continuous exposure time; type: functional; summary of the method: as §2
# [16] = organism: Homo sapiens; assay: Tumor-specific activity against human ovary tumor type at 0.5 ug/mL concentration after 1 hr exposure time; Activity= no of responses/ no tested, 1/2; type: functional, Female gonad
# [17] = organism: Homo sapiens; assay: Compound was tested in vitro for activity in a human tumor cloning system at 0.5 ug/mL concentration after 1 hr exposure time; type: functional; summary of the method: as §3
# [18] = organism: Homo sapiens; assay: Tumor-specific activity against human breast tumor type at 50 ug/mL concentration after 1 hr exposure time; Activity= no of responses/ no tested, […]; type: functional
# [19] = organism: Homo sapiens; assay: Compound was tested in vitro for activity in a human tumor cloning system at 50 ug/mL concentration after 1 hr exposure time; type: functional; summary of the method: as §3
# [20] = organism: Homo sapiens; assay: Tumor-specific activity against human total tumor type at 0.5 ug/mL concentration after 1 hr exposure time; Activity= no of responses/ no tested, 2/5; type: functional
# [21] = organism: Homo sapiens; assay: Tumor-specific activity against human gastric tumor type at 5 ug/mL concentration after 1 hr exposure time; Activity= no of responses/ no tested, 2/2; type: functional, Stomach
# [22] = organism: Homo sapiens; assay: Tumor-specific activity against human lung, non-small cell tumor type at 50 ug/mL concentration after 1 hr exposure time; Activity= no of responses/ no of evaluable, […]; type: functional
# [23] = organism: Homo sapiens; assay: Compound was tested in vitro for activity in a human tumor cloning system at 50 ug/mL concentration after continuous exposure time; type: functional; summary of the method: as §2
# [24] = organism: Homo sapiens; assay: Tumor-specific activity against human total tumor type at 5 ug/mL concentration after 1 hr exposure time; Activity= no of responses/ no tested, 4/5
# [25] = organism: Homo sapiens; assay: Tumor-specific activity against human colon tumor type at 0.5 ug/mL concentration after 1 hr exposure time; Activity= no of responses/ no tested,[…]; type: functional
# [26] = organism: Homo sapiens; assay: Tumor-specific activity against human ovary tumor type at 5 ug/mL concentration after 1 h exposure time; Activity= no of responses/ no tested,2/2; type: functional, Female gonad
# [27] = organism: Homo sapiens; assay: Tumor-specific activity against human total tumor type at 50 ug/mL concentration after 1 hr exposure time; Activity= no of responses/ no tested,8/10; type: functional
# [28] = organism: Homo sapiens; assay: Tumor-specific activity against human gastric tumor type at 50 ug/mL concentration after 1 hr exposure time; Activity= no of responses/ no tested,1/1; type: functional, Stomach
# [29] = organism: Homo sapiens; assay: Tumor-specific activity against human total tumor type at 0.5 ug/mL concentration after 1 hr exposure time; Activity= no of responses/ no tested,4/10; type: functional
# [30] = organism: Homo sapiens; assay: Tumor-specific activity against human breast tumor type at 5 ug/mL concentration after 1 hr exposure time; Activity= no of responses/ no tested,1/2; type: functional
# [31] = organism: Homo sapiens; assay: Tumor-specific activity against human total tumor type at 5 ug/mL concentration after 1 hr exposure time; Activity= no of responses/ no tested,8/10; type: functional
# [32] = organism: Homo sapiens; assay: Tumor-specific activity against human ovary tumor type at 50 ug/mL concentration after 1 hr exposure time; Activity= no of responses/ no tested,2/2; type: functional, Female gonad
# [33] = organism: Homo sapiens; assay: Tumor-specific activity against human ovary tumor type at 0.5 ug/mL concentration after 1 hr exposure time; Activity= no of responses/ no tested,2/2; type: functional, Female gonad
# [34] = organism: Homo sapiens; assay: Tumor-specific activity against human gastric tumor type at 5 ug/mL concentration after 1 hr exposure time; Activity= no of responses/ no tested,1/1; type: functional, Stomach
# [35] = organism: Homo sapiens; assay: Tumor-specific activity against human colon tumor type at 50 ug/mL concentration after 1 hr exposure time; Activity= no of responses/ no tested,4/5; type: functional
# [36] = organism: Homo sapiens; assay: Tumor-specific activity against human breast tumor type at 50 ug/mL concentration after 1 hr exposure time; Activity= no of responses/ no tested,1/2; type: functional
# [37] = organism: Homo sapiens; assay: Tumor-specific activity against human gastric tumor type at 0.5 ug/mL concentration after 1 hr exposure time; Activity= no of responses/ no tested,1/1; type: functional, Stomach
# [38] = organism: Homo sapiens; assay: Tumor-specific activity against human breast tumor type at 0.5 ug/mL concentration after 1 hr exposure time; Activity= no of responses/ no tested,0/2; type: functional
# [39] = organism: Homo sapiens; assay: Tumor-specific activity against human colon tumor type at 5 ug/mL concentration after 1 hr exposure time; Activity= no of responses/ no tested,4/5; type: functional
structure (smiles),measurement,setting,value
O=C1c2ccccc2C(=O)c2c(NCC(O)CNCc3ccccc3)ccc(NCC(O)CCl)c21 (centres undefined),IC50,[1],14300 nM
same,IC50,[2],12.5 µM
same,IC50,[3],8200 nM
same,IC50,[4],11100 nM
CCCNCC(O)CNc1ccc(NCC(O)CCl)c2c1C(=O)c1ccccc1C2=O (centres undefined),IC50,[1],12500 nM
same,IC50,[2],8.7 µM
same,IC50,[3],3450 nM
same,IC50,[4],9600 nM
CCN(CC)CC(O)CNc1ccc(NCC(O)CCl)c2c1C(=O)c1ccccc1C2=O (centres undefined),% responders at 5 µg/mL,[5],100%
same,Activity,[6],0
same,Activity,[7],1
same,Activity,[8],2
same,Activity,[9],0
same,Activity,[10],0
same,Activity,[11],2
same,% responders at 5 µg/mL,[12],80%
same,Activity,[13],5
same,Activity,[14],1
same,% responders at 0.5 µg/mL,[15],50%
same,Activity,[16],1
same,IC50,[1],70 nM
same,% responders at 0.5 µg/mL,[17],40%
same,IC50,[2],0.72 µM
same,Activity,[18],1
same,% responders at 50 µg/mL,[19],100%
same,Activity,[20],2
same,IC50,[3],430 nM
same,Activity,[21],1
same,Activity,[22],1
same,IC50,[4],210 nM
same,% responders at 50 µg/mL,[23],100%
same,Activity,[24],4
CCN(CC)CC(O)CNc1ccc(NCC2CO2)c2c1C(=O)c1ccccc1C2=O.O=C(O)/C=C/C(=O)O (centres undefined),% responders at 5 µg/mL,[5],89%
same,Activity,[25],1
same,Activity,[26],2
same,Activity,[27],8
same,Activity,[28],1
same,Activity,[29],4
same,Activity,[30],1
same,Activity,[31],8
same,Activity,[32],2
same,% responders at 5 µg/mL,[12],80%
same,Activity,[33],2
same,Activity,[34],1
same,Activity,[35],4
same,% responders at 0.5 µg/mL,[15],89%
same,IC50,[1],9 nM
same,% responders at 0.5 µg/mL,[17],40%
same,Activity,[36],1
same,Activity,[37],1
same,IC50,[2],0.02 µM
same,% responders at 50 µg/mL,[19],80%
same,Activity,[38],0
same,IC50,[3],40 nM
same,Activity,[39],4
same,IC50,[4],10 nM
same,% responders at 50 µg/mL,[23],100%
CCN(CC)CC(O)CNc1ccc(N)c2c1C(=O)c1ccccc1C2=O (centres undefined),IC50,[3],6000 nM
COc1cccc2c1C(=O)c1c(O)c3c(c(O)c1C2=O)C[C@@](O)(C(=O)CO)C[C@@H]3O[C@H]1C[C@H](N)[C@H](O)[C@H](C)O1 [DOXORUBICIN],IC50,[1],560 nM
same,IC50,[4],33 nM
O=C1c2c(O)ccc(O)c2C(=O)c2c(NCCNCCO)ccc(NCCNCCO)c21 [MITOXANTRONE],IC50,[1],180 nM
same,IC50,[2],4 µM
same,IC50,[3],5 nM
same,IC50,[4],30 nM
